This is an account of results in ChEMBL document CHEMBL5053517, “Design, synthesis, and antiviral activity of phenylalanine derivatives as HIV-1 capsid inhibitors” (Bioorg Med Chem, 2021).

Data set [1] in a line: (§1) Cytotoxicity against human MT4 cells assessed as reduction in cell viability incubated for 3 days by XTT assay. The class given is cell-based. The following applies: MT4 cells, time 3 day. The procedure, abridged:
(§2)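 Uninfected MT-4 cells were cultured with various compound concentrations at 37°C, 5% CO₂ for three days, in parallel with the antiviral assay. XTT was added, and absorbance at 450 nm was read four hours later. CC₅₀ is the concentration giving 50% loss of cell viability.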
In general terms: Tetrazolium assays rely on reduction of a dye to a coloured formazan, in cell work by metabolically active cells.

The test system of data set [2] is Human immunodeficiency virus 1. Nature of the data set: Antiviral activity against HIV1 NL4-3 expressing NanoLuc-sec infected in human MT4 cells assessed as reduction in viral replication measured after 3 days by bright Glo-luciferase reporter gene assay. The class given is functional, organism-based. Particulars: Human immunodeficiency virus 1, NL4-3, MT4, 72 h. In short, it runs like this:
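MT-4 cells (1 × 10⁵ cells/mL) infected with 200 TCID50 HIV-1 NL4–3 Nanoluc-sec across a range of compound concentrations. Incubation ran 3 days at 37°C, 5% CO₂, over multiple replication rounds. Luminescence was read after Bright Glo addition. EC₅₀ is the concentration giving 50% lower luciferase RLU than virus-control wells.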
(Reporter assays use an easily measured gene product as a stand-in for the process of interest.)

Data set [3] is described as follows: Selectivity index, ratio of CC50 for cytotoxicity against human MT4 cells to EC50 for antiviral activity against HIV1 infected in human MT4 cells. In kind it is toxicity, cell-based. The following applies: read-out: Ratio CC50/EC50. The procedure, abridged:
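SI is CC₅₀/EC₅₀. For EC₅₀, MT-4 cells (1 × 10⁵ cells/mL) were infected with 200 TCID50 HIV-1 NL4-3 Nanoluc-sec with graded compound concentrations, held 3 days at 37°C, 5% CO₂, and read by luminescence; EC₅₀ is 50% luciferase reduction versus virus control. For CC₅₀, uninfected MT-4 cells were run in parallel for 3 days with an XTT read-out at 450 nm.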

The subject of the next data set is MT4. Described as §1. The class given is cell-based. The following applies: mt4, 72 h, time 3 day. In short, it runs like this:
as §2

Data set [4] in a line: Binding affinity to HIV1 capsid protein monomer assessed as dissociation constant by SPR analysis. More on the design: species or system Human immunodeficiency virus 1. The procedure, abridged:
(§3)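 SPR at 25 °C on amine-coupled GLH chips, with protein at 500 μg/ml in 10 mM sodium acetate pH 5.5. Running buffer was 20 mM sodium phosphate, 150 mM NaCl, 0.005% Tween 20, pH 7.4, plus 3% DMSO for compound dilutions. One-shot kinetics used 100 μL/min, 1 min association and 5 min dissociation. Responses were reference-subtracted, run three times, and KD taken from a one-site binding model.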
In general terms: In SPR one partner is held on a chip, and binding of the other changes the refractive index at the surface.

Data set [5] is described as follows: Binding affinity to HIV1 capsid protein hexamer assessed as dissociation constant by SPR analysis. Set-up: species or system Human immunodeficiency virus 1. The procedure, abridged:
as §3

For `COc1ccc(N(C)C(=O)[C@H](Cc2ccccc2)NS(=O)(=O)c2cccc(C(=O)N3CCc4ccncc43)c2)cc1`, in data set [1], the half-maximal cytotoxic concentration (CC50) at 72 h was greater than 8.76 µM. For the same compound, in data set [2], the EC50 is greater than 8.76 µM.
On to `COc1ccc(N(C)C(=O)[C@H](Cc2ccccc2)NC(=O)c2cccc(S(=O)(=O)N(C)c3ccc(OC)cc3)c2)cc1`, for which the selectivity ratio in data set [3] was greater than 1.61. In addition, in the data set with MT4, the CC50 was greater than 8.51 µM. In addition, the EC50 in data set [2] was found to be 5.27 µM.
As for `COc1ccc(N(C)C(=O)[C@H](Cc2ccccc2)NC(=O)C(=O)Nc2ccc3ncsc3c2)cc1`, the CC50 in the data set on MT4 is greater than 10.2 µM. The concentration for a half-maximal effect (EC50) in data set [2] is greater than 10.2 µM.
With `COc1ccc(N(C)C(=O)[C@H](Cc2ccccc2)NC(=O)c2cccc(NS(=O)(=O)c3ccc(OC(F)(F)F)cc3)c2)cc1`, the 50% cytotoxic concentration (CC50) with MT4 was greater than 7.97 µM. Further, the EC50 in data set [2] was greater than 7.97 µM.
`COc1ccc(N(C)C(=O)[C@H](Cc2ccccc2)NC(=O)c2cccc(S(=O)(=O)N3CCc4ccccc43)c2)cc1`: the half-maximal cytotoxic concentration (CC50) with MT4 was greater than 8.78 µM. Further, the EC50 in data set [2] is greater than 8.78 µM.
Turning to `COc1ccc(N(C)C(=O)[C@H](Cc2ccccc2)NC(=O)c2cccc(S(=O)(=O)N3CCCCC3)c2)cc1`, the selectivity ratio in data set [3] was greater than 1.86. Further, in data set [1], the CC50 at 72 h was greater than 9.03 µM. Also, the concentration for a half-maximal effect (EC50) in data set [2] amounted to 4.85 µM.
Take `COc1ccc(N(C)C(=O)[C@H](Cc2ccccc2)NC(=O)c2cccc(S(=O)(=O)N(C)C)c2)cc1`: the selectivity ratio in data set [3] is greater than 1.12. The CC50 in the data set with MT4 was greater than 10.1 µM. Moreover, the EC50 in data set [2] came out at 8.68 µM.
As to `COc1ccc(N(C)C(=O)[C@H](Cc2ccccc2)NS(=O)(=O)CC(=O)Nc2ccc(C#N)cc2)cc1`, the selectivity ratio in data set [3] was greater than 1.22. For the same compound, the 50% cytotoxic concentration (CC50) in the data set with MT4 was greater than 9.87 µM. Also, the half-maximal effective concentration (EC50) in data set [2] was determined as 8.09 µM.
For `COc1ccc(N(C)C(=O)[C@H](Cc2ccccc2)NS(=O)(=O)c2cccc(C(=O)N3CCOCC3)c2)cc1`, the CC50 in the data set with MT4 is greater than 9.3 µM. For the same compound, in data set [2], the EC50 is greater than 9.3 µM.
Take `COc1ccc(N(C)C(=O)[C@H](Cc2ccccc2)NC(=O)c2cccc(S(=O)(=O)N3CCc4cc(N)ccc43)c2)cc1`: the selectivity ratio in data set [3] was greater than 3.33. Also, in the data set with MT4, the CC50 is greater than 8.55 µM. Besides, the EC50 in data set [2] is 2.57 µM. In addition, the Kd in data set [4] was 11.6 µM; in data set [5], 4.21 µM.
As to `COc1ccc(N(C)C(=O)C(=O)N[C@@H](Cc2ccccc2)C(=O)N(C)c2ccc(OC)cc2)cc1`, the CC50 with MT4 is greater than 10.5 µM. Moreover, the EC50 in data set [2] is greater than 10.5 µM.
With `COc1ccc(N(C)C(=O)[C@H](Cc2ccccc2)NC(=O)c2cccc(NS(=O)(=O)c3cc(F)cc(F)c3)c2)cc1`, the CC50 with MT4 is greater than 8.63 µM. Besides, in data set [2], the half-maximal effective concentration (EC50) is greater than 8.63 µM.
In the case of `COc1ccc(N(C)C(=O)[C@H](Cc2ccccc2)NC(=O)c2cccc(S(=O)(=O)Nc3ccc(C(F)(F)F)cc3)c2)cc1`, the 50% cytotoxic concentration (CC50) in the data set with MT4 was greater than 8.17 µM. The concentration giving a half-maximal response (EC50) in data set [2] is greater than 8.17 µM.
As for `COc1ccc(N(C)C(=O)[C@H](Cc2ccccc2)NS(=O)(=O)CC(=O)Nc2cc(F)cc(F)c2)cc1`, the CC50 in the data set on MT4 was greater than 9.66 µM. The 50% effective concentration (EC50) in data set [2] was greater than 9.66 µM.
For `COc1ccc(N(C)C(=O)CS(=O)(=O)N[C@@H](Cc2ccccc2)C(=O)N(C)c2ccc(OC)cc2)cc1`, the selectivity ratio in data set [3] was greater than 1.85. Besides, the CC50 with MT4 was greater than 9.51 µM. The EC50 in data set [2] was 5.14 µM. For the same compound, the dissociation constant (Kd) in data set [4] stood at 15.8 µM; in data set [5] it was 4.82 µM.
As for `COc1ccc(N(C)C(=O)[C@H](Cc2ccccc2)NC(=O)C(=O)Nc2ccc([N+](=O)[O-])cc2)cc1`, the half-maximal effective concentration (EC50) in data set [2] is greater than 10.5 µM.
As to `COc1ccc(N(C)C(=O)[C@H](Cc2ccccc2)NC(=O)C(=O)Nc2ccc(C#N)cc2)cc1`, the CC50 in the data set on MT4 was greater than 11 µM. Besides, the EC50 in data set [2] was greater than 11 µM.
On to `COc1ccc(N(C)C(=O)[C@H](Cc2ccccc2)NS(=O)(=O)CC(=O)n2ncc3ccccc32)cc1`, for which the cytotoxic concentration (CC50) with MT4 is greater than 9.87 µM. For the same compound, in data set [2], the 50% effective concentration (EC50) was greater than 9.87 µM.
On to `COc1ccc(N(C)C(=O)[C@H](Cc2ccccc2)NC(=O)C(=O)N2CCc3cc(OC)ccc32)cc1`, for which the half-maximal cytotoxic concentration (CC50) in the data set with MT4 was greater than 10.3 µM. In data set [2], the concentration for a half-maximal effect (EC50) was greater than 10.3 µM.
With `COc1ccc(N(C)C(=O)[C@H](Cc2ccccc2)NC(=O)C(=O)Nc2cc(F)cc(F)c2)cc1`, in the data set on MT4, the CC50 was greater than 8.81 µM. In addition, the EC50 in data set [2] was greater than 8.81 µM.
As to `COc1ccc(N(C)C(=O)[C@H](Cc2ccccc2)NC(=O)c2cccc(S(=O)(=O)N3CCc4cc(OC)ccc43)c2)cc1`, the half-maximal cytotoxic concentration (CC50) in the data set with MT4 is greater than 8.34 µM. For the same compound, in data set [2], the concentration for a half-maximal effect (EC50) is greater than 8.34 µM.
As for `COc1ccc(N(C)C(=O)[C@H](Cc2ccccc2)NS(=O)(=O)c2cccc(C(=O)Nc3ccc4ncsc4c3)c2)cc1`, the 50% cytotoxic concentration (CC50) with MT4 was greater than 8.32 µM. In data set [2], the 50% effective concentration (EC50) was greater than 8.32 µM.
As for `COc1ccc(N(C)C(=O)[C@H](Cc2ccccc2)NC(=O)c2cccc(S(=O)(=O)Nc3cc(F)cc(F)c3)c2)cc1`, the half-maximal cytotoxic concentration (CC50) with MT4 was greater than 8.63 µM. The EC50 in data set [2] is greater than 8.63 µM.
For the compound `COc1ccc(N(C)C(=O)[C@H](Cc2ccccc2)NS(=O)(=O)CC(=O)N2CCc3cc(OC)ccc32)cc1`, in the data set on MT4, the CC50 was greater than 9.3 µM. Further, the half-maximal effective concentration (EC50) in data set [2] was greater than 9.3 µM.
On to `COc1ccc(N(C)C(=O)[C@H](Cc2ccccc2)NC(=O)c2cccc(NS(=O)(=O)c3ccc(F)cc3)c2)cc1`, for which the half-maximal cytotoxic concentration (CC50) in the data set on MT4 was greater than 8.91 µM. In data set [2], the half-maximal effective concentration (EC50) was greater than 8.91 µM.
Consider `COc1ccc(N(C)C(=O)[C@H](Cc2ccccc2)NS(=O)(=O)CC(=O)Nc2ccc3ncsc3c2)cc1`, for which the CC50 in the data set with MT4 is greater than 9.28 µM. The concentration giving a half-maximal response (EC50) in data set [2] was greater than 9.28 µM.
As to `COc1ccc(N(C)C(=O)[C@H](Cc2ccccc2)NS(=O)(=O)CC(=O)N2CCc3cc([N+](=O)[O-])ccc32)cc1`, in data set [1], the cytotoxic concentration (CC50) at 72 h was greater than 9.05 µM. Further, in data set [2], the EC50 is greater than 9.09 µM.
`COc1ccc(N(C)C(=O)[C@H](Cc2ccccc2)NC(=O)c2cccc(S(=O)(=O)N3CCSCC3)c2)cc1`: the selectivity ratio in data set [3] is greater than 1.84. Besides, the CC50 with MT4 was greater than 9.33 µM. The EC50 in data set [2] came out at 5.06 µM.
Take `COc1ccc(N(C)C(=O)c2cccc(S(=O)(=O)N[C@@H](Cc3ccccc3)C(=O)N(C)c3ccc(OC)cc3)c2)cc1`: the 50% cytotoxic concentration (CC50) with MT4 was greater than 8.51 µM. In data set [2], the EC50 is greater than 8.51 µM.
Take `COc1ccc(N(C)C(=O)[C@H](Cc2ccccc2)NC(=O)c2cccc(S(=O)(=O)N3CCc4cc([N+](=O)[O-])ccc43)c2)cc1`: the cytotoxic concentration (CC50) in the data set on MT4 is greater than 8.13 µM. The EC50 in data set [2] is greater than 8.13 µM.
On to `COc1ccc(N(C)C(=O)[C@H](Cc2ccccc2)NC(=O)C(=O)N2CCc3cc([N+](=O)[O-])ccc32)cc1`, for which the CC50 in the data set on MT4 is greater than 9.95 µM. Also, the half-maximal effective concentration (EC50) in data set [2] was greater than 9.95 µM.
With `COc1ccc(N(C)C(=O)[C@H](Cc2ccccc2)NS(=O)(=O)c2cccc(C(=O)NC3CC3)c2)cc1`, the CC50 in the data set with MT4 is greater than 9.85 µM. For the same compound, the EC50 in data set [2] was greater than 9.85 µM.

The term CC50 denotes the concentration that lowers cell viability or growth by half. For orientation: EC50 means the concentration that produces a half-maximal response. A word on the Kd: it is the equilibrium constant for the complex coming apart.
